Measurements from ChEMBL document CHEMBL3792366, “Role of disulfide linkage in action of bis(dialkylaminethiocarbonyl)disulfides as potent double-Edged microbicidal spermicide: Design, synthesis and biology” (Eur J Med Chem, 2016).
≈ marks a conversion by molar mass, not a printed value.

Assays:
[1] = Spermicidal activity in human sperms assessed as motility measured within 30 secs by phase contrast microscopy; format: functional, Sperm
Outline: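 Liquefied human semen (0.05 mL) was added to 0.25 mL test solution and vortexed 10 s at low speed. Motile sperm were scored visually under phase contrast in five fields within 30 s; assays in triplicate; MEC = minimum effective concentration.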

Candida albicans = test: Antifungal activity against Candida albicans after 48 hrs by broth microdilution method; format: functional
Outline: (§1)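 NCCLS broth microdilution in RPMI 1640 buffered with MOPS; starting inoculum 1–5 × 10^3 CFU/mL; plates incubated at 35 °C; MIC read after 48 h.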

Cryptococcus neoformans = test: Antifungal activity against Cryptococcus neoformans after 48 hrs by broth microdilution method; format: functional; outline: as §1
Sporothrix schenckii = test: Antifungal activity against Sporothrix schenckii after 48 hrs by broth microdilution method; format: functional; outline: as §1
[2] = tested on: Trichophyton mentagrophytes; test: Antifungal activity against Trichophyton mentagrophytes after 48 hrs by broth microdilution method; format: functional; outline: as §1
Candida parapsilosis = test: Antifungal activity against Candida parapsilosis ATCC 22019 after 48 hrs by broth microdilution method; format: functional; details: Lodderomyces parapsilosis, ATCC 22019, 48 h; outline: as §1
Trichomonas vaginalis [3] = test: Antitrichomonas activity against trophozoite stage of Trichomonas vaginalis clinical isolate assessed as cell viability under anaerobic condition after 48 hrs by trypan blue exclusion assay; format: functional
Outline: (§2)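 Log-phase T. vaginalis grown in TYM with 10% FCS, vitamin mix and penicillin/streptomycin at 37 °C. Compounds were made as 100 µg/mL DMSO stocks and serially diluted in TYM down to 0.1 µg/mL; DMSO/TYM served as vehicle. Parasites were incubated anaerobically at 37 °C, and viability was checked by trypan blue exclusion from 3 to 48 h. MIC = lowest concentration killing all cells by 48 h; each test was repeated three times.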

Trichomonas vaginalis [4] = test: Antitrichomonas activity against metronidazole-resistant trophozoite stage of Trichomonas vaginalis ATCC 50143 assessed as cell viability under anaerobic condition after 48 hrs by trypan blue exclusion assay; format: functional; details: ATCC 50143, 48 h; outline: as §2

SMILES | MEC [1] | MIC (Candida albicans) | MIC (Cryptococcus neoformans) | MIC (Sporothrix schenckii) | MIC [2] | MIC (Candida parapsilosis) | MIC (Trichomonas vaginalis [3]) | MIC (Trichomonas vaginalis [4])
N#CCCCN1CCN(C(=S)SCSC(=S)N2CCN(CCCC#N)CC2)CC1 | 0.5% |  |  |  |  |  |  | 
CN1CCN(C(=S)SCCSC(=S)N2CCN(C)CC2)CC1 | 0.5% |  |  |  |  |  |  | 
CCCSC(=S)N1CCN(CCCC#N)CC1 | >1% |  |  |  |  |  |  | 
S=C(SCc1ccccc1)N1CCN(C(=S)SSC(=S)N2CCN(C(=S)SCc3ccccc3)CC2)CC1 | >1% | > 76.3 µM | > 76.3 µM | > 76.3 µM | > 76.3 µM | > 76.3 µM | 95.4 µM (≈ 62.5 µg/mL) | 95.4 µM (≈ 62.5 µg/mL)
Cc1ccc(S(=O)(=O)N2CCN(C(=S)SSC(=S)N3CCN(S(=O)(=O)c4ccc(C)cc4)CC3)CC2)cc1 | >1% | > 76.5 µM | > 76.5 µM | 76.5 µM (≈ 48.3 µg/mL) | 76.5 µM (≈ 48.3 µg/mL) | > 76.5 µM | > 153 µM | > 153 µM
C=CCN1CCN(C(=S)SCCC)CC1 | >1% |  |  |  |  |  |  | 
CCCCCCSC(=S)N1CCN(C(=S)SSC(=S)N2CCN(C(=S)SCCCCCC)CC2)CC1 | 1% | 77.7 µM (≈ 50 µg/mL) | 38.8 µM (≈ 25 µg/mL) | 77.7 µM (≈ 50 µg/mL) | > 77.7 µM | 77.7 µM (≈ 50 µg/mL) | > 155 µM | > 155 µM
S=C(SCCN1CCCCC1)N1CCN(C(=S)SSC(=S)N2CCN(C(=S)SCCN3CCCCC3)CC2)CC1 | 0.5% | > 71.7 µM | > 71.7 µM | > 71.7 µM | > 71.7 µM | > 71.7 µM | > 143 µM | > 143 µM
O=[N+]([O-])c1ccc(N2CCN(C(=S)SSC(=S)N3CCN(c4ccc([N+](=O)[O-])cc4C(F)(F)F)CC3)CC2)c(C(F)(F)F)c1 | 0.1% | 35.6 µM (≈ 24.9 µg/mL) | > 71.3 µM | > 71.3 µM | 71.3 µM (≈ 50 µg/mL) | > 71.3 µM | > 142 µM | > 142 µM
CN1CCN(C(=S)SCSC(=S)N2CCN(C)CC2)CC1 | 0.5% |  |  |  |  |  |  | 
CCCCCCCCCCSC(=S)N1CCN(C(=S)SSC(=S)N2CCN(C(=S)SCCCCCCCCCC)CC2)CC1 | 1% | 66.2 µM (≈ 50 µg/mL) | 33.1 µM (≈ 25 µg/mL) | 66.2 µM (≈ 50 µg/mL) | > 66.2 µM | 66.2 µM (≈ 50 µg/mL) | > 132 µM | > 132 µM
CCCCN1CCN(C(=S)SCCSC(=S)N2CCN(CCCC)CC2)CC1 | 0.5% |  |  |  |  |  |  | 
CCCCCCCCSC(=S)N1CCN(C(=S)SSC(=S)N2CCN(C(=S)SCCCCCCCC)CC2)CC1 | 1% | 35.7 µM (≈ 25 µg/mL) | 35.7 µM (≈ 25 µg/mL) | 35.7 µM (≈ 25 µg/mL) | > 71.5 µM | > 71.5 µM | 89.4 µM (≈ 62.5 µg/mL) | > 143 µM
N#CCCCN1CCN(C(=S)SCCSC(=S)N2CCN(CCCC#N)CC2)CC1 | 0.5% |  |  |  |  |  |  | 
S=C(SSC(=S)N1CCCCC1)N1CCCCC1 [BIS(PIPERIDINYLTHIOCARBONYL)DISULFIDE] | 1% | 9.7 µM (≈ 3.11 µg/mL) | 2.4 µM (≈ 0.769 µg/mL) | 38.9 µM (≈ 12.5 µg/mL) | 19.4 µM (≈ 6.22 µg/mL) | 38.9 µM (≈ 12.5 µg/mL) | 155 µM (≈ 49.7 µg/mL) | 155 µM (≈ 49.7 µg/mL)
CCCCN1CCN(C(=S)SCCC)CC1 | >1% |  |  |  |  |  |  | 
C=CCN1CCN(C(=S)SCSC(=S)N2CCN(CC=C)CC2)CC1 | 1% |  |  |  |  |  |  | 
COc1ccccc1N1CCN(C(=S)SSC(=S)N2CCN(c3ccccc3OC)CC2)CC1 | 1% | 46.7 µM (≈ 25 µg/mL) | 23.3 µM (≈ 12.5 µg/mL) | 46.7 µM (≈ 25 µg/mL) | 93.4 µM (≈ 50 µg/mL) | > 93.4 µM | > 186 µM | > 186 µM
CCCCCCCCN1CCN(C(=S)SSC(=S)N2CCN(CCCCCCCC)CC2)CC1 | 0.1% | 91.4 µM (≈ 50 µg/mL) | 91.4 µM (≈ 50 µg/mL) | 91.4 µM (≈ 50 µg/mL) | 91.4 µM (≈ 50 µg/mL) | 91.4 µM (≈ 50 µg/mL) | 182 µM (≈ 99.6 µg/mL) | 182 µM (≈ 99.6 µg/mL)
CCCCCCCSC(=S)N1CCN(C(=S)SSC(=S)N2CCN(C(=S)SCCCCCCC)CC2)CC1 | >1% | > 74.5 µM | 74.5 µM (≈ 50 µg/mL) | 74.5 µM (≈ 50 µg/mL) | > 74.5 µM | 74.5 µM (≈ 50 µg/mL) | > 149 µM | > 149 µM

SMILES | MEC [1] | MIC (Candida albicans) | MIC (Cryptococcus neoformans) | MIC (Sporothrix schenckii) | MIC [2] | MIC (Candida parapsilosis) | MIC (Trichomonas vaginalis [3]) | MIC (Trichomonas vaginalis [4])
C=CCN1CCN(C(=S)SCCCCCC)CC1 | >1% |  |  |  |  |  |  | 
O=C(c1ccccc1)N1CCN(C(=S)SSC(=S)N2CCN(C(=O)c3ccccc3)CC2)CC1 | 0.5% | 94.1 µM (≈ 49.9 µg/mL) | > 94.1 µM | > 94.1 µM | > 94.1 µM | > 94.1 µM | > 188 µM | > 188 µM
CCCCN1CCN(C(=S)SCSC(=S)N2CCN(CCCC)CC2)CC1 | 0.5% |  |  |  |  |  |  | 
OC(Cn1cncn1)(Cn1cncn1)c1ccc(F)cc1F [FLUCONAZOLE] |  | 0.39 µM (≈ 0.119 µg/mL) | 0.19 µM (≈ 0.0582 µg/mL) | 0.39 µM (≈ 0.119 µg/mL) | 0.39 µM (≈ 0.119 µg/mL) | 0.39 µM (≈ 0.119 µg/mL) |  | 
S=C(SSC(=S)N1CCN(c2ccccn2)CC1)N1CCN(c2ccccn2)CC1 | 1% | > 104 µM | 104 µM (≈ 49.6 µg/mL) | 104 µM (≈ 49.6 µg/mL) | 52.4 µM (≈ 25 µg/mL) | > 104 µM | > 209 µM | > 209 µM
C=CCN1CCN(C(=S)SCCSC(=S)N2CCN(CC=C)CC2)CC1 | 0.5% |  |  |  |  |  |  | 
CCCCCCSC(=S)N1CCN(CCCC#N)CC1 | >1% |  |  |  |  |  |  | 
CC(C)(C)OC(=O)N1CCN(C(=S)SSC(=S)N2CCN(C(=O)OC(C)(C)C)CC2)CC1 | >1% | > 91.7 µM | > 91.7 µM | > 91.7 µM | > 91.7 µM | > 91.7 µM | > 183 µM | > 183 µM
CCCCCCCCCCCCCCCCN1CCN(C(=S)SSC(=S)N2CCN(CCCCCCCCCCCCCCCC)CC2)CC1 | 1% | 64.8 µM (≈ 50 µg/mL) | 64.8 µM (≈ 50 µg/mL) | 16.2 µM (≈ 12.5 µg/mL) | 16.2 µM (≈ 12.5 µg/mL) | > 64.8 µM | > 129 µM | > 129 µM
CCCCCCSC(=S)N1CCN(CCCC)CC1 | >1% |  |  |  |  |  |  | 
CS(=O)(=O)N1CCN(C(=S)SSC(=S)N2CCN(S(C)(=O)=O)CC2)CC1 | 1% | 104 µM (≈ 49.8 µg/mL) | > 104 µM | > 104 µM | 52.1 µM (≈ 24.9 µg/mL) | > 104 µM | > 208 µM | > 208 µM
CCCCN1CCN(C(=S)SCCCSC(=S)N2CCN(CCCC)CC2)CC1 | 0.5% |  |  |  |  |  |  | 
CC(C)COC(=O)N1CCN(C(=S)SSC(=S)N2CCN(C(=O)OCC(C)C)CC2)CC1 | >1% | 95.6 µM (≈ 50 µg/mL) | > 95.6 µM | > 95.6 µM | 95.6 µM (≈ 50 µg/mL) | > 95.6 µM | > 191 µM | > 191 µM
S=C(SCCN1CCOCC1)N1CCN(C(=S)SSC(=S)N2CCN(C(=S)SCCN3CCOCC3)CC2)CC1 | 0.5% | > 71.3 µM | > 71.3 µM | > 71.3 µM | > 71.3 µM | > 71.3 µM | > 142 µM | > 142 µM
Fc1ccc(N2CCN(C(=S)SSC(=S)N3CCN(c4ccc(F)cc4)CC3)CC2)cc1 | >1% | 97.8 µM (≈ 49.9 µg/mL) | > 97.8 µM | 97.8 µM (≈ 49.9 µg/mL) | 97.8 µM (≈ 49.9 µg/mL) | > 97.8 µM | > 195 µM | > 195 µM
CN1CCN(C(=S)SCCCSC(=S)N2CCN(C)CC2)CC1 | 0.5% |  |  |  |  |  |  | 
S=C(SSC(=S)N(C1CCCCC1)C1CCCCC1)N(C1CCCCC1)C1CCCCC1 | >1% | 48.7 µM (≈ 25 µg/mL) | 24.3 µM (≈ 12.5 µg/mL) | 97.4 µM (≈ 50 µg/mL) | 97.4 µM (≈ 50 µg/mL) | > 97.4 µM | > 194 µM | > 194 µM
N#CCCCN1CCN(C(=S)SCCCSC(=S)N2CCN(CCCC#N)CC2)CC1 | 0.5% |  |  |  |  |  |  | 
C=CCN1CCN(C(=S)SCCCSC(=S)N2CCN(CC=C)CC2)CC1 | 0.5% |  |  |  |  |  |  | 
